# Experimental data from different studies.
# Lines come from different studies, so protocols differ.
# Target: Mitogen-activated protein kinase 3 (MAPK3, Homo sapiens, UniProt P27361)
SMILES,test,setting,remaining binding [%]
CN(C)c1nccc(-c2cnn3ncccc23)n1,binding,1 µM,100
C[C@H](c1cccc(C#N)c1)n1cc(Cl)cc(C(N)=O)c1=N,"cell-free assay, competition with immobilised ligand",1 µM,97
C[C@@H](c1ccc(-n2cnc3c(N)ncnc32)cc1)N1CCc2nn(C)c(Cc3ccccc3)c2C1=O,"binding, competition with immobilised ligand",0.1 µM,100
N[C@@H]1CCN(c2nccc(-c3cnn4ncccc34)n2)C1,binding,1 µM,91
O=C(c1ccc(Nc2ncc(Cl)c(-c3cc4ccccc4s3)n2)cc1)N1CCC(N2CCCC2)CC1,"binding, competition with immobilised ligand",1 µM,97
CN(CCCC(F)(F)F)c1nccc(-c2cnn3ncccc23)n1,binding,1 µM,97
N#Cc1ccc(Nc2ccc3[nH]c(=O)[nH]c3c2)c(Cl)c1,"cell-free assay, competition with immobilised ligand",1 µM,95
N#Cc1ccccc1CSc1nnc2c(n1)[nH]c1ccccc12,"binding, competition with immobilised ligand",10 µM,89
F[C@@H]1CCN(c2nccc(-c3cnn4ncccc34)n2)C1,binding,1 µM,85
CO[C@@H](C)c1c(Nc2ccc([C@H](N(C)C(=O)C3CCS(=O)(=O)CC3)C(F)(F)F)cc2)cnc2cc(Cl)nn12,"cell-free assay, competition with immobilised ligand",1 µM,100
Cc1cnn2ncc(-c3ccnc(N(C)C)n3)c2c1,binding,1 µM,100
C=CC(=O)N1CCC(C(=O)NCC(=O)N2CCN(c3nc(-c4cnc(N)nc4C(F)F)nc(N4CCOCC4)n3)CC2)CC1,"binding, competition with immobilised ligand",1 µM,100
C[C@H]1CCN(c2nccc(-c3cnn4ncccc34)n2)C1,binding,1 µM,83
O=C(NCCCN1CCOCC1)c1ccc(Nc2ncc(Cl)c(-c3ccc(Cl)s3)n2)cc1,"binding, competition with immobilised ligand",1 µM,100
O=C(O)[C@@H]1[C@@H](Cn2nnc3ccccc3c2=O)CC[C@H]1C(=O)c1ccc(OCCC2CCOCC2)cc1,"cell-free assay, competition with immobilised ligand",1 µM,100
O=C(NCCCN1CCOCC1)c1ccc(Nc2nccc(-c3cc4ccccc4s3)n2)cc1,"binding, competition with immobilised ligand",1 µM,100
CN([C@@H]1CCc2c(CC(=O)O)c3cc(S(C)(=O)=O)ccc3n2C1)S(=O)(=O)c1ccc(F)cc1,"cell-free assay, competition with immobilised ligand",1 µM,92
c1cnn2ncc(-c3ccnc(N4CCC45COC5)n3)c2c1,binding,1 µM,94
C[C@@H]1CN(c2ccc3ncc(-c4ccc5[nH]nc(C6CC6)c5c4)n3n2)C[C@H](C)O1,"binding, competition with immobilised ligand",50 nM,100
Nc1ncc2c(n1)-c1c([nH]c3ccc(C#CC4CC4)cc13)CCCC2,"binding, competition with immobilised ligand",1 µM,100
c1cncc(-c2cccc(Nc3nccc(NC4CCCCC4)n3)c2)c1,"binding, competition with immobilised ligand",10 µM,100
COc1ncc2cc3ccccc3nc2c1C#N,"cell-free assay, competition with immobilised ligand",5 µM,93
C[C@@H]1CN(c2cc(-c3nn(C)c4ccc(OC5(C)CC5)cc34)ncn2)C[C@H](C)O1,"cell-free assay, competition with immobilised ligand",1 µM,100
O=C(Nc1c[nH]nc1C(=O)NC1CCNCC1)c1cc(F)cc(F)c1,"binding, competition with immobilised ligand",1 µM,100
c1ccc(N2CCN(Cc3nc4ccccc4[nH]3)CC2)nc1,"binding, competition with immobilised ligand",1 µM,100
COc1cnc(Nc2cccc(S(N)(=O)=O)c2)nc1N1CCN(c2ccccc2)C(=O)C1,"binding, competition with immobilised ligand",1 µM,100
